Measured values as given in paper PMC2976041 (Biochemistry, 2010).

Molecular target: T1, GFP-myo1e-tail (His6-GFP-myo1e-tail) (Homo sapiens, UniProt Q12965)
T1 sequence (Q12965 710-1108): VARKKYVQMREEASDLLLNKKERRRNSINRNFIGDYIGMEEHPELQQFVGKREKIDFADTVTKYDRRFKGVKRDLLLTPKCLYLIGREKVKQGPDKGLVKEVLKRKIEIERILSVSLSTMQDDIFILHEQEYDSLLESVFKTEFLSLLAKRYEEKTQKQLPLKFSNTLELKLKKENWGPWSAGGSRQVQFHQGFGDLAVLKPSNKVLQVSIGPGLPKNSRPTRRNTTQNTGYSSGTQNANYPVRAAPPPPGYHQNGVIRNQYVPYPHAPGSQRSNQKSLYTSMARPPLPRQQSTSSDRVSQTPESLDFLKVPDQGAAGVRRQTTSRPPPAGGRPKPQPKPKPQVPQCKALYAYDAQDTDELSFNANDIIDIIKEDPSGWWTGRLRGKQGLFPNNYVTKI
Experiment: LUV sedimentation, GFP fluorescence of supernatant
Assay type: binding
In short: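 His6-GFP-myo1e-tail co-expressed with calmodulin in Sf9 cells, purified on Ni-NTA then MonoS, and quantified by A488 (ε 55,000 M⁻¹cm⁻¹). 40 nM protein was mixed with sucrose-loaded 100-nm LUVs (e.g., DOPC with 2% phosphoinositide) in HNa100 (10 mM HEPES pH 7.0, 100 mM NaCl, 1 mM EGTA, 1 mM DTT) with 1 µM calmodulin and 0.25 mg/ml GST. Spun 150,000 × g, 30 min, 25°C; supernatant GFP fluorescence read. Hyperbolic fit gave K_eff versus total lipid.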

For CCCCCCCC/C=C\CCCCCCCC(=O)OC[C@H](COP(=O)([O-])OCC[N+](C)(C)C)OC(=O)CCCCCCC/C=C\CCCCCCCC [100% DOPC, 1,2-dioleoyl-sn-glycero-3-phosphocholine], which Kd is on record?
Its Kd is over 400 µM.

Which Kd does the source give for CCCCCCCC/C=C\CCCCCCCC(=O)OC[C@H](COP(=O)(O)O[C@H]1[C@H](O)[C@@H](OP(=O)(O)O)[C@H](OP(=O)(O)O)[C@@H](OP(=O)(O)O)[C@H]1O)OC(=O)CCCCCCC/C=C\CCCCCCCC [2% 18:1 PtdIns(3,4,5)P3, 1,2-dioleoyl-sn-glycerol-3-phospho-(1’-myo-inositol-3’,4’,5’-trisphosphate)] here?
The Kd was 3.2 ± 0.4 µM.

For CCCCCCCC/C=C\CCCCCCCC(=O)OC[C@H](COP(=O)(O)O[C@@H]1[C@H](O)[C@H](OP(=O)(O)O)[C@@H](O)[C@H](OP(=O)(O)O)[C@H]1O)OC(=O)CCCCCCC/C=C\CCCCCCCC [2% 18:1 PtdIns(3,5)P2, 1,2-dioleoyl-sn-glycerol-3-phospho-(1’-myo-inositol-3’,5’-bisphosphate)], which Kd is on record?
Its Kd is 13 ± 2.1 µM.

Which Kd does the source give for CCCCCCCC/C=C\CCCCCCCC(=O)OC[C@H](COP(=O)(O)OC[C@H](N)C(=O)O)OC(=O)CCCCCCC/C=C\CCCCCCCC [80% DOPS, 1,2-dioleoyl-sn-glycero-3-phospho-L-serine] here?
Its Kd is 0.51 ± 0.1 µM.
